Source: ChEMBL document CHEMBL1157562, “Piperazinyl glutamate pyridines as potent orally bioavailable P2Y12 antagonists for inhibition of platelet aggregation” (J Med Chem, 2010)

Columns and labels:
Platelet = assay: Relative potency, ratio of IC50 for drug to IC50 for AZD-6140 for platelet aggregation in human platelet rich plasma; assay type: functional
[1] = Antiplatelet aggregation activity against adenosine diphosphate-induced human platelet rich plasma assessed as inhibition of platelet aggregation by turbidimetric method; assay type: functional; settings: Homo sapiens, Platelet, Plasma
Method in brief: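 Human PRP, prepared by two-step centrifugation and adjusted to 330 000 platelets/μL with PPP. Compound was preincubated 5 min at 37 °C in 0.5% DMSO, then 20 μM ADP was added. OD626 was read kinetically for 15 min at 37 °C with mixing between reads.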

P2Y purinoceptor 12 = P2Y purinoceptor 12 (Homo sapiens, UniProt Q9H244); assay: Displacement of [33P]ADP from human recombinant P2Y12 receptor expressed in CHO cells; assay type: cell-based
Sequence of P2Y purinoceptor 12 (Q9H244 whole entry): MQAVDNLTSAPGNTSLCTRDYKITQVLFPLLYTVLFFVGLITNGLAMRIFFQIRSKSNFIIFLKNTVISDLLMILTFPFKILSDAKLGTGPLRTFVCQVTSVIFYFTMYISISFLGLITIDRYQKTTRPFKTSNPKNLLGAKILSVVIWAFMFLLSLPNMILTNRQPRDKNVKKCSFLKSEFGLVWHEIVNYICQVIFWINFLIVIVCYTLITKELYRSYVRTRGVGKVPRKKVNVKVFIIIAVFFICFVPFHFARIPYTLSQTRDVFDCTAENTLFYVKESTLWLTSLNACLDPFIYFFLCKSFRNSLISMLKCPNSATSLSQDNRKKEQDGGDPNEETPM
Method in brief: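 Washed membranes from CHO cells expressing synthetic human P2Y12, incubated 1 h at room temperature with 0.2 nM 33P-MeSADP in 50 mM Tris/100 mM NaCl/1 mM EDTA. Compound was tested as a 7-point 3-fold series in triplicate. Nonspecific binding was defined with 300 nM 2-MeSADP, followed by filtration.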

Compound	Ratio IC50 (Platelet)	IC50 [1] [µM]	Ki (P2Y purinoceptor 12) [µM]
CCCCOC(=O)N1CCN(C(=O)[C@H](CCC(=O)O)NC(=O)c2cc(N3CCC(CNC)CC3)cc(-c3ccccc3)n2)CC1	1	–	–
CCCCCOC(=O)N1CCN(C(=O)[C@H](CCC(=O)O)NC(=O)c2cc(N3CCC(CN)CC3)cc(-c3ccccc3)n2)CC1	0.62	–	–
CCOC(=O)N1CCN(C(=O)[C@H](CCC(=O)O)NC(=O)c2cc(OCC3CCNCC3)cc(-c3ccccc3)n2)CC1	2.7	4	–
CCOC(=O)N1CCN(C(=O)[C@H](CCC(=O)O)NC(=O)c2cc(NCCOC)cc(-c3ccccc3)n2)CC1	13	14	–
CCOC(=O)N1CCN(C(=O)[C@H](CCC(=O)O)NC(=O)c2cc(N3CCC(COC)CC3)cc(-c3ccccc3)n2)CC1	9.7	10	–
CCOC(=O)N1CCN(C(=O)[C@H](CCC(=O)O)NC(=O)c2cc(OCCCO)cc(-c3ccccc3)n2)CC1	12	9	–
CCOC(=O)N1CCN(C(=O)[C@H](CCC(=O)O)NC(=O)c2cc(N3CCC(CN)CC3)cc(-c3ccccc3)n2)CC1	3.4	3.3	–
CCCCOC(=O)N1CCN(C(=O)[C@H](CCC(=O)O)NC(=O)c2cc(N3CCC(CN4CCCC4)CC3)cc(-c3ccccc3)n2)CC1	1	–	–
CCCCOC(=O)N1CCN(C(=O)[C@H](CCC(=O)O)NC(=O)c2cc(N3CCC(CN(C)C)CC3)cc(-c3ccccc3)n2)CC1	1.3	–	–
CCOC(=O)N1CCN(C(=O)[C@H](CCC(=O)O)NC(=O)c2cc(N3CCC(O)CC3)cc(-c3ccccc3)n2)CC1	10	9.9	–
CCOC(=O)N1CCN(C(=O)[C@H](CCC(=O)O)NC(=O)c2cc(OCCN)cc(-c3ccccc3)n2)CC1	11	7.5	–
CCOC(=O)N1CCN(C(=O)[C@H](CCC(=O)O)NC(=O)c2cc(NC)cc(-c3ccccc3)n2)CC1	36	45	–
CCCCCOC(=O)N1CCN(C(=O)[C@H](CCC(=O)O)NC(=O)c2cc(OCCCC)cc(-c3ccccc3)n2)CC1	28	28	–
CCCCCOC(=O)N1CCN(C(=O)[C@H](CCC(=O)O)NC(=O)c2cc(N3CCC(CN4CCCC4)CC3)cc(-c3ccccc3)n2)CC1	0.93	–	–
CCCCCOC(=O)N1CCN(C(=O)[C@H](CCC(=O)O)NC(=O)c2cc(N3CCC(CNC)CC3)cc(-c3ccccc3)n2)CC1	0.99	–	–
CCOC(=O)N1CCN(C(=O)[C@H](CCC(=O)O)NC(=O)c2cc(-c3ccccc3)cc(-c3ccccc3)c2)CC1	–	> 100	0.373
CC(C)CN1CCN(C(=O)[C@H](CCC(=O)O)NC(=O)c2cccc(-c3ccccc3)n2)CC1	–	> 100	> 3.8
O=C(O)CC[C@H](NC(=O)c1cccc(-c2ccccc2)n1)C(=O)N1CCN(C(=O)Nc2ccccc2)CC1	–	> 100	0.842
CC(C)CCOC(=O)N1CCN(C(=O)[C@H](CCC(=O)O)NC(=O)c2cccc(-c3ccccc3)n2)CC1	–	88	0.033
O=C(O)CC[C@H](NC(=O)c1cccc(-c2ccccc2)n1)C(=O)N1CCN(C(=O)OC2CCCCC2)CC1	–	> 100	0.044
CCCCS(=O)(=O)N1CCN(C(=O)[C@H](CCC(=O)O)NC(=O)c2cccc(-c3ccccc3)n2)CC1	–	> 100	> 3.59
CCCCCOC(=O)N1CCN(C(=O)[C@H](CCC(=O)O)NC(=O)c2cc(NC(=O)N3CCCCC3)cc(-c3ccccc3)n2)CC1	–	> 10	0.0058
CCCCCOC(=O)N1CCN(C(=O)[C@H](CCC(=O)O)NC(=O)c2cc(NC(=O)OCCOC)cc(-c3ccccc3)n2)CC1	–	> 10	0.0014
CCNC(=S)N1CCN(C(=O)[C@H](CCC(=O)O)NC(=O)c2cccc(-c3ccccc3)n2)CC1	–	39	0.009
CCCCCOC(=O)N1CCN(C(=O)[C@H](CCC(=O)O)NC(=O)c2cc(CCCCCO)cc(-c3ccccc3)n2)CC1	–	> 10	0.0028
CCCCCOC(=O)N1CCN(C(=O)[C@H](CCC(=O)O)NC(=O)c2cc(NC(=O)CNC)cc(-c3ccccc3)n2)CC1	–	> 10	0.0057
